This is an account of results in ChEMBL document CHEMBL1151960, “(Nitrooxyacyloxy)methyl esters of aspirin as novel nitric oxide releasing aspirins” (J Med Chem, 2009).

The subject of series [1] is Aorta. The series can be described thus: Vasodilatory activity in Wistar rat endothelium-denuded thoracic aortic ring assessed as inhibition of phenylephrine-induced contraction […]. The series is classed as functional, tissue-based. The method, boiled down: (§1)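 Endothelium-denuded rat aorta strips are precontracted with phenylephrine. At the plateau, cumulative concentrations of test agent in DMSO are added. Relaxation is recorded isometrically and reported as EC50 ± SEM (μM). In a separate series, 1 μM ODQ is added 5 min before contraction, giving at least 30 min of preincubation before the vasodilator. At least five experiments.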

Series [2] deals with Aorta. The series can be described thus: Vasodilatory activity in Wistar rat endothelium-denuded thoracic aortic ring assessed as inhibition of phenylephrine-induced contraction preincubated for […] in presence of 1 uM 1H-[1,2,4]oxadiazolo[4,3-a]quinoxalin-1-one. The series is classed as functional, tissue-based. The method, boiled down: as §1
Series [3] in a line: Chemical stability in acidic medium at pH 1 assessed as unchanged drug level at 0.5 mM after 3 hrs by RP-HPLC analysis. The class given is physicochemical. The following applies: read-out: Stability. The method, boiled down:
(§2)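 A 0.5 mM acetonitrile solution (2 mL) is diluted to 10 mL with HCl (pH 1.0) or 50 mM phosphate buffer (pH 7.4) and held at 37 ± 0.5 °C. Aliquots are taken over time for RP-HPLC (C18 column, acetonitrile/water gradient with 0.1% TFA). Performed in triplicate.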

Series [4] can be described thus: Chemical stability in phosphate buffer at pH 7.4 assessed as unchanged drug level at 0.5 mM after 3 hrs by RP-HPLC analysis. The class given is physicochemical. The following applies: read-out: Stability. In outline: as §2
A short description of series [5]: Metabolic stability in human serum assessed as half life at 250 uM by RP-HPLC analysis. The series is classed as ADME, cell-free.
Another series has as its system Serum. The series can be described thus: Metabolic stability in human serum assessed as maximal amount of aspirin released at 250 uM by RP-HPLC analysis. The class given is ADME, cell-free.
The next series relates to Platelet. The series can be described thus: Antiaggregatory activity in human platelet rich plasma assessed as inhibition of collagen-induced platelet aggregation preincubated 10 mins before collagen challenge. The class given is functional. The method, boiled down: (§3)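 Platelet-rich plasma from citrated blood spun at 210g for 20 min. Compound in 0.5% DMSO vehicle preincubated 10 min, then submaximal collagen (0.8–1.5 μg/mL). Light-transmission aggregometry with stirring at 1000 rpm, 37 °C, recorded for 10 min. Read-out is % inhibition versus vehicle control; IC50 by nonlinear regression, else % inhibition at 300 μM top concentration. At least five experiments.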

Series [6] in a line: Antiaggregatory activity in human platelet rich plasma assessed as inhibition of collagen-induced platelet aggregation at 300 uM preincubated 10 mins before collagen challenge. The class given is functional. In outline: as §3
Series [7] relates to Aorta. The series can be described thus: Vasodilatory activity in Wistar rat endothelium-denuded thoracic aortic ring assessed as inhibition of phenylephrine-induced contraction at 30 uM preincubated for 30 mins before phenylephrine addition in presence of 1 uM 1H-[1,2,4]oxadiazolo[4,3-a]quinoxalin-1-one. Set-up: scale not given: the % may be the effect or the level left. The series is classed as functional.

The subject of series [8] is Aorta. The series can be described thus: Vasodilatory activity in Wistar rat endothelium-denuded thoracic aortic ring assessed as inhibition of phenylephrine-induced contraction at 100 uM preincubated for 30 mins before phenylephrine addition in presence of 1 uM 1H-[1,2,4]oxadiazolo[4,3-a]quinoxalin-1-one. The class given is functional. Also on record: scale not given: the % may be the effect or the level left.

What is called EC50 is the concentration at which the effect is half-maximal. `O=C(O)c1ccc(SCC(CO[N+](=O)[O-])O[N+](=O)[O-])cc1` (stereo not given): in the series on Aorta [1], the Activity result is “Dose-dependent effect” and the EC50 came out at 270 nM. For the same compound, in the series on Aorta [2], the EC50 came to 56 µM.
The like results for `O=C(O)c1ccc(SCCCO[N+](=O)[O-])cc1` were, in that order, “Dose-dependent effect”, 270 nM and 53 µM.
The like results for `O=C(O)c1ccc(OCCCO[N+](=O)[O-])cc1` were, in that order, “Dose-dependent effect”, 620 nM and 66 µM.
The like results for `O=C(O)c1ccc(OCC(CO[N+](=O)[O-])O[N+](=O)[O-])cc1` (stereo not given) were, in that order, “Dose-dependent effect”, 280 nM and 67 µM.
Broadly, the half-life is how long it takes for the measured level to halve. For orientation: inhibition means the share of the control response that was lost under treatment. As to `CC(=O)Oc1ccccc1C(=O)OCOC(=O)CCCCCO[N+](=O)[O-]`, the remaining at 3 h, 500 µM in series [3] and in series [4] was 99% throughout. In series [5], the half-life at 250 µM is < 1 min. Moreover, the Activity is 10.1% in the series with Serum, “Dose-dependent effect” in the series on Platelet, “Dose-dependent effect” in the series with Aorta [1] and <50% in the series on Aorta [7]. Also, the inhibition at 300 µM in [6] was 17%. In the series with Aorta [1], the EC50 came to 1200 nM.
As to `O=C(O)c1cccc(CO[N+](=O)[O-])n1`, in the series on Aorta [1], the Activity entry is “Dose-dependent effect” and the EC50 was 12000 nM. For the same compound, the Activity with Aorta [8] was <50%.
For `CC(=O)Oc1ccccc1C(=O)OC(C)OC(=O)c1ccc(SCCCO[N+](=O)[O-])cc1` (stereo not given), the values for the remaining at 3 h, 500 µM in [3] and in [4] were 98% and 99%, respectively. In addition, the half-life at 250 µM in series [5] came to 4.4 min. The Activity is 29.4% in the series on Serum, “Dose-dependent effect” in the series with Platelet, “Dose-dependent effect” in the series on Aorta [1] and <50% with Aorta [7]. Besides, in series [6], the inhibition at 300 µM is 27%. Also, in the series with Aorta [1], the EC50 came to 140 nM.
Regarding `CC(=O)Oc1ccccc1C(=O)OCOC(=O)CCCCCCO[N+](=O)[O-]`, the remaining at 3 h, 500 µM in series [3] was 99%; in [4], 100%. Moreover, in series [5], the half-life at 250 µM was < 1 min. Besides, the Activity in the series with Serum was 17.6%; with Platelet, “Dose-dependent effect”; in the series with Aorta [1] it was “Dose-dependent effect”; in the series on Aorta [7], <50%. In addition, the inhibition at 300 µM in series [6] worked out at 29%. Also, the EC50 in the series with Aorta [1] amounted to 1600 nM.
For `CC(=O)Oc1ccccc1C(=O)OCOC(=O)CCCC(CO[N+](=O)[O-])O[N+](=O)[O-]` (stereo not given), the remaining at 3 h, 500 µM in series [3] and in series [4] was 99% throughout. In addition, the half-life at 250 µM in series [5] was < 1 min. Further, the Activity in the series on Serum was 10.6%; with Platelet, “Dose-dependent effect”; in the series with Aorta [1] it was “Dose-dependent effect”; in the series with Aorta [7], <50%. In addition, the inhibition at 300 µM in [6] turned out to be 8.6%. Besides, the EC50 in the series on Aorta [1] is 390 nM.
Consider `CC(=O)Oc1ccccc1C(=O)OCOC(=O)CCCCC(CO[N+](=O)[O-])O[N+](=O)[O-]` (stereo not given), for which the remaining at 3 h, 500 µM in series [3] and in [4] was 99% in each case. Moreover, the half-life at 250 µM in series [5] was < 1 min. Further, the Activity with Serum was 9.8%; in the series with Platelet it was “Dose-dependent effect”; with Aorta [1], “Dose-dependent effect”; with Aorta [7], <50%. In addition, in [6], the inhibition at 300 µM amounted to 36%. In addition, the EC50 in the series with Aorta [1] was 520 nM.
